According to ChEMBL document CHEMBL1140720, “Novel prodrugs of tegafur that display improved anticancer activity and antiangiogenic properties” (J Med Chem, 2008):
pIC50: −log10 of the molar value. The source made the active and inactive calls. The calls are words filed in the database; no cut-off is given here.

How the values were obtained:
[1] = Anticancer activity against human MES-SA DXS cells after 72 hrs by Hoechst test; type: functional, cell-based
How it was run: (§1)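 Cells seeded at 0.5–1 × 10^4/well for 24 h, then exposed in triplicate to a concentration titration for 72 h. Drug stock 0.5 M in DMSO, final DMSO ≤0.1%. Cells rinsed with PBS, fixed in 70% ethanol, and stained for DNA (Hoechst). IC50/IC90 taken from best-fit curves (linear or exponential) of % survival vs concentration, ≥3 independent experiments.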

HT-29 [2] = assay: Anticancer activity against human HT29 cells after 72 hrs by Hoechst test; type: functional, cell-based; conditions: HT-29, 72 h; how it was run: as §1
[3] = Anticancer activity against human astrocytes cells after 72 hrs by Hoechst test; type: ADME, cell-based, Astrocyte; conditions: for pIC50: Homo sapiens, Astrocyte, 72 h; for IC90 at 72 h: human, human astrocytes; how it was run: as §1
[4] = Anticancer activity against mouse Pan02 cells after 72 hrs by Hoechst test; type: functional, cell-based; conditions: Pan02, 72 h; how it was run: as §1
CT26 [5] = assay: Anticancer activity against mouse CT26 cells after 72 hrs in the presence of semicarbazide by Hoechst test; type: functional, cell-based; conditions: CT26, 72 h
How it was run: (§2)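 Same 72 h Hoechst viability titration, run with or without co-addition of 500 µM semicarbazide as formaldehyde scavenger. IC50 and IC90 derived from dose-response curves.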

LS-1034 [6] = assay: Anticancer activity against human LS1034 cells after 72 hrs in the presence of semicarbazide by Hoechst test; type: functional, cell-based; conditions: LS-1034, 72 h; how it was run: as §2
BXPC-3 [7] = assay: Anticancer activity against human BXPC3 cells after 72 hrs in the presence of semicarbazide by Hoechst test; type: functional, cell-based; conditions: BXPC-3, 72 h; how it was run: as §2
LS-1034 [8] = assay: Anticancer activity against human LS1034 cells after 72 hrs by Hoechst test; type: functional, cell-based; conditions: LS-1034, 72 h; how it was run: as §1
HUVEC [9] = assay: Effect on cell viability of HUVEC cells after 48 hrs; type: functional, cell-based; conditions: Homo sapiens
How it was run: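 HUVEC grown at 37 °C, 5% CO2. Seeded in 96-well plates, then exposed to a concentration titration for 48 h. Viability read by Hoechst DNA fluorescence after ethanol fixation. IC50/IC90 from best-fit curves of ≥3 independent experiments.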

[10] = Anticancer activity against human MES-SA cells after 72 hrs by Hoechst test; type: functional, cell-based; how it was run: as §1
[11] = Anticancer activity against human SK-ES cells after 72 hrs by Hoechst test; type: functional, cell-based; how it was run: as §1
CT26 [12] = assay: Anticancer activity against mouse CT26 cells after 72 hrs by Hoechst test; type: functional, cell-based; conditions: CT26, 72 h; how it was run: as §1
HT-29 [13] = assay: Anticancer activity against human HT29 cells after 72 hrs in the presence of semicarbazide by Hoechst test; type: functional, cell-based; conditions: HT-29, 72 h; how it was run: as §2
U-251 = assay: Anticancer activity against human U251 cells after 72 hrs by Hoechst test; type: functional, cell-based; how it was run: as §1
BXPC-3 [14] = assay: Anticancer activity against human BXPC3 cells after 72 hrs by Hoechst test; type: functional, cell-based; conditions: BXPC-3, 72 h; how it was run: as §1
Mus musculus = assay: Inhibition of HDAC in po dosed mouse 4T1 tumor implanted in BALB/c mouse assessed as histone acetylation level after 4 hrs; type: functional
How it was run: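 Balb/c mice carrying sc 4T1 tumors (5 × 10^4 cells implanted), dosed orally at 100 mg/kg once tumors reached 1.0 cm³. Tumors excised 4 h later and histones extracted; 5 µg protein run on 15% SDS gels. Western blot for acetyl-H4 (Lys-12), normalized to pan-H3; fold change versus untreated.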

HUVEC [15] = assay: Antiangiogenic activity against HUVEC cells assessed as tube formation at 80 uM after 24 hrs; type: functional, cell-based; conditions: Homo sapiens
How it was run: (§3)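 HUVEC (5 × 10^4 cells/well) seeded on a matrigel layer in supplemented EGM-2 medium. Test agent added at 80 µM, triplicate wells, incubated 3 to 24 h. Tube formation was visualized by light microscopy and photographed at ×40.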

HT-29 [16] = assay: Antitumor activity against human HT29 xenografted CD1 mouse at 50 mg/kg, po; type: functional, organism-based; design: dose 50 mg/kg
How it was run: (§4)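 Male nude CD1 mice implanted sc in the flank with HT-29 cells. Once tumors were palpable, oral dosing at 50 mg/kg (water vehicle), with vehicle-only controls; 14 controls, 12 per treated group. Tumors measured by caliper twice weekly, volume = (L × W²)/2. At the end, blood drawn for serum CEA.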

HT-29 [17] = assay: Antitumor activity against human HT29 xenografted CD1 mouse assessed as decrease in CEA level; type: functional; how it was run: as §4
HUVEC [18] = assay: Antiangiogenic activity against HUVEC cells assessed as tube formation at 80 uM after 8 hrs; type: functional, cell-based; conditions: Homo sapiens; how it was run: as §3
CT26 [19] = assay: Anticancer activity against mouse CT26 cells after 72 hrs in the presence of HMTA by Hoechst test; type: functional, cell-based; conditions: CT26, 72 h
How it was run: (§5)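 Same 72 h Hoechst viability titration, with or without co-addition of hexamethylenetetramine (HMTA) at 250 µM. IC50 and IC90 derived from dose-response curves.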

LS-1034 [20] = assay: Anticancer activity against human LS1034 cells after 72 hrs in the presence of succinate by Hoechst test; type: functional, cell-based; conditions: LS-1034, 72 h
How it was run: (§6)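 Same 72 h Hoechst viability titration, with or without co-addition of succinic acid at 2.5 mM. IC50 and IC90 derived from dose-response curves.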

HT-29 [21] = assay: Anticancer activity against human HT29 cells after 72 hrs in the presence of HMTA by Hoechst test; type: functional, cell-based; conditions: HT-29, 72 h; how it was run: as §5
BXPC-3 [22] = assay: Anticancer activity against human BXPC3 cells after 72 hrs in the presence of HMTA by Hoechst test; type: functional, cell-based; conditions: BXPC-3, 72 h; how it was run: as §5
CT26 [23] = assay: Anticancer activity against mouse CT26 cells after 72 hrs in the presence of succinate by Hoechst test; type: functional, cell-based; conditions: CT26, 72 h; how it was run: as §6
BXPC-3 [24] = assay: Anticancer activity against human BXPC3 cells after 72 hrs in the presence of succinate by Hoechst test; type: functional, cell-based; conditions: BXPC-3, 72 h; how it was run: as §6
HT-29 [25] = assay: Anticancer activity against human HT29 cells after 72 hrs in the presence of succinate by Hoechst test; type: functional, cell-based; conditions: HT-29, 72 h; how it was run: as §6
LS-1034 [26] = assay: Anticancer activity against human LS1034 cells after 72 hrs in the presence of HMTA by Hoechst test; type: functional, cell-based; conditions: LS-1034, 72 h; how it was run: as §5
HUVEC [27] = assay: Antiangiogenic activity against HUVEC cells assessed as tube formation at 80 uM after 3 hrs; type: functional, cell-based; conditions: Homo sapiens; how it was run: as §3

## O=c1c(F)cn(C2CCCO2)c(=O)n1CO (centres undefined)
[1]
  pIC50: 4.20
HT-29 [2]
  pIC50: 4.17
[3]
  pIC50: 3.73
  IC90 at 72 h: 476 µM
[4]
  pIC50: 4.02
  IC90: 219 µM
CT26 [5]
  pIC50: 3.88
  IC90: 252 µM
LS-1034 [6]
  pIC50: 3.88
  IC90: 296 µM
BXPC-3 [7]
  pIC50: 3.80
  IC90: 460 µM
LS-1034 [8]
  pIC50: 4.08
HUVEC [9]
  pIC50: 4.15
  IC90: 120 µM
[10]
  pIC50: 4.10
[11]
  pIC50: 4.35
  IC90: 80 µM
CT26 [12]
  pIC50: 4.00
  IC90: 170 µM
HT-29 [13]
  pIC50: 3.79
  IC90: 303 µM
U-251; Homo sapiens, U-251, 72 h
  pIC50: 3.99
  IC90: 223 µM
BXPC-3 [14]
  pIC50: 4.13

## CCCC(=O)OCn1c(=O)c(F)cn(C2CCCO2)c1=O (centres undefined)
Mus musculus
  Activity: 2
[1]
  pIC50: 4.27
HT-29 [2]
  pIC50: 4.46
  IC90: 84 µM
[3]
  pIC50: 3.70
  IC90 at 72 h: 323 µM
[4]
  pIC50: 4.34
  IC90: 149 µM
CT26 [5]
  pIC50: 4.28
  IC90: 105 µM
LS-1034 [6]
  pIC50: 4.47
  IC90: 94 µM
HUVEC [15]
  Activity: Active
BXPC-3 [7]
  pIC50: 4.06
  IC90: 280 µM
LS-1034 [8]
  pIC50: 4.38
  IC90: 79 µM
HUVEC [9]
  pIC50: 4.00
  IC90: 170 µM
HT-29 [16]
  Activity: Active
[10]
  pIC50: 4.15
[11]
  pIC50: 4.33
  IC90: 81 µM
HT-29 [17]
  Activity: Active
CT26 [12]
  pIC50: 4.57
  IC90: 76 µM
HT-29 [13]
  pIC50: 4.29
  IC90: 138 µM
U-251; Homo sapiens, U-251, 72 h
  pIC50: 4.26
U-251; u-251
  pIC50: 3.97
BXPC-3 [14]
  pIC50: 4.09

## O=c1[nH]c(=O)n(C2CCCO2)cc1F (centres undefined) [TEGAFUR]
Mus musculus
  Activity: 2
HUVEC [18]
  Activity: inactive
CT26 [19]
  pIC50: 3.97
  IC90: 464 µM
LS-1034 [20]
  pIC50: 3.76
  IC90: 617 µM
HT-29 [21]
  pIC50: 3.80
  IC90: 612 µM
[3]
  pIC50: 2.37
  IC90 at 72 h: 7680 µM
[4]
  pIC50: 3.75
  IC90: 637 µM
BXPC-3 [22]
  pIC50: 3.84
  IC90: 654 µM
HUVEC [15]
  Activity: inactive
CT26 [23]
  pIC50: 4.05
  IC90: 311 µM
BXPC-3 [24]
  pIC50: 3.81
  IC90: 719 µM
HUVEC [9]
  pIC50: 3.00
  IC90: 3400 µM
HT-29 [16]
  Activity: Active
HT-29 [25]
  pIC50: 3.80
  IC90: 644 µM
[11]
  pIC50: 3.76
  IC90: 531 µM
HT-29 [17]
  Activity: Active
LS-1034 [26]
  pIC50: 3.71
  IC90: 852 µM
HUVEC [27]
  Activity: inactive
U-251; Homo sapiens, U-251, 72 h
  pIC50: 3.42
  IC90: 1280 µM

## CCOP(=O)(OCC)OCn1c(=O)c(F)cn(C2CCCO2)c1=O (centres undefined)
HT-29 [2]
  pIC50: 4.72
  IC90: 80 µM
[3]
  pIC50: 3.08
  IC90 at 72 h: 2790 µM
U-251; Homo sapiens, U-251, 72 h
  pIC50: 4.14
  IC90: 287 µM
